ChEMBL document CHEMBL4251758, “Small Molecule Inhibition of MicroRNA miR-21 Rescues Chemosensitivity of Renal-Cell Carcinoma to Topotecan” (J Med Chem, 2018)
The source made the active and inactive calls. No cut-off for these calls is given here.

Tests used:
[1] = Inhibition of miR-122 RNA (unknown origin) transfected in human Huh7-psiCHECK-miR122 cells at 10 uM incubated for 48 hrs by Bright-Glo luciferase reporter gene assay
HeLa = assay: Effect on primary miR-21 expression levels in human HeLa cells at 10 uM after 48 hrs by qRT-PCR analysis; assay type: functional, cell-based
Procedure, shortened: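 HeLa cells were treated with 10 μM compound or DMSO (1% final) for 48 h, then RNA was isolated. 50 ng RNA was reverse-transcribed with iScript. TaqMan qPCR used pri-miR-21 and GAPDH primers. Triplicate Ct values were normalized to GAPDH and to DMSO controls by the 2−ΔΔCt method.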

A549 = assay: Decrease in mature miR-21 expression levels in human A549 cells at 10 uM after 48 hrs by qRT-PCR analysis; assay type: functional, cell-based
microRNA 21 [2] = assay: Inhibition of promoter activity of miR-21 RNA (unknown origin) transfected in human HeLa cells at 10 uM after 48 hrs by Bright-Glo luciferase reporter gene assay; assay type: cell-based
Procedure, shortened: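 HeLa cells, 10,000 per well, treated after overnight attachment with 10 μM compound or DMSO (0.1% final) in triplicate for 48 h. Cells were then transfected for 3 h with 100 ng pGL4-miR21P (miR-21 promoter driving firefly luciferase) or empty pGL4.10. Medium was replaced with compound-containing medium for a further 24 h, followed by Bright-Glo luminescence read.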

A 172 = assay: Cytotoxicity against human A172 cells after 72 hrs by XTT assay; assay type: functional, cell-based; details: A 172, 72 h
Procedure, shortened: (§1)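 Cells seeded at 500 per well, incubated overnight, then exposed to increasing compound concentrations (0.1% DMSO final, DMSO control) in triplicate for 72 h. Activated XTT added; absorbance read at 450 nm with 630 nm background at start and after 4 h at 37 °C, 5% CO2. Change normalized to DMSO as % viability; IC50 from variable-slope sigmoidal fit; three independent measurements.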

MCF7 = assay: Cytotoxicity against human MCF7 cells after 72 hrs by XTT assay; assay type: functional, cell-based; details: MCF7, 72 h; procedure, shortened: as §1
HCT-116 = assay: Cytotoxicity against human HCT116 cells after 72 hrs by XTT assay; assay type: functional, cell-based; details: HCT-116, 72 h; procedure, shortened: as §1
microRNA 21 [3] = assay: Inhibition of miR-21 RNA in human A498 cells assessed as potentiation of topotecan-induced cytotoxicity by measuring reduction in topotecan IC50 at 10 uM after 72 hrs by XTT assay relative to topotecan alone; assay type: cell-based
Procedure, shortened: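 The chemotherapeutic agent (topotecan) was titrated while the miR-21 inhibitor was held at a fixed concentration, 0.1% DMSO final, in triplicate. Cells were seeded at 500 per well and treated after overnight attachment. After 72 h, XTT was read at 450 nm (630 nm background) at start and after 4 h. Signal normalized to DMSO; IC50 from variable-slope sigmoidal fit.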

microRNA 21 [4] = assay: Inhibition of miR-21 RNA in human A498 cells assessed as potentiation of topotecan-induced inhibition of colony formation by measuring topotecan IC50 at 10 uM after 2 weeks by crystal violet staining-based microscopic analysis (reference value: 2 uM); assay type: cell-based
Procedure, shortened: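 A498 cells, 10,000 per well, seeded in 0.45% low-melt agarose in DMEM over a 0.7% agarose base layer, containing increasing compound concentrations or DMSO (0.1% final), in triplicate. For combinations, the inhibitor was held at 10 μM. After 2 weeks, colonies were stained with 0.1% crystal violet and imaged by z-stack microscopy. Colony counts were normalized to DMSO; IC50 from sigmoidal fit.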

A498 = assay: Induction of apoptosis in human A498 cells assessed as increase in caspase-3/7 activity at 10 uM after 24 hrs by Caspase-Glo 3/7 assay relative to control; assay type: functional
Procedure, shortened: (§2)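 A498 cells, 10,000 per well, treated after overnight attachment for 24 h with DMSO (0.1%), 400 nM topotecan, 10 μM inhibitor, or topotecan plus inhibitor at those levels. Caspase-3/7 activity read by Caspase-Glo 3/7 luminescence and normalized to DMSO. At least three independent experiments; unpaired t test.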

microRNA 21 [5] = assay: Inhibition of miR-21 RNA in human A498 cells assessed as potentiation of topotecan-induced apoptosis by measuring increase in caspase-3/7 activity at 10 uM after 24 hrs by Caspase-Glo 3/7 assay relative to topotecan alone; assay type: cell-based; procedure, shortened: as §2

With `C#CCOc1ccc(-c2noc(-c3nnn(-c4cccc(/C(C)=N/O)c4)c3N)n2)cc1` the inhibition [1] was “inactive”, the Activity (HeLa) was “inactive” and the Activity (A549) was “inactive”. For the same molecule, the inhibition (microRNA 21 [2]) was “inactive”, the IC50 (A 172) was 4.6 µM and the IC50 (MCF7) was 4.5 µM. It also gave an IC50 (HCT-116) of 5.9 µM, a fold change (FC) (microRNA 21 [3]) of 11 and an IC50 (microRNA 21 [4]) of 0.074 µM. For the same molecule, the Activity (A498) was 20% and the fold change (FC) (microRNA 21 [5]) was 1.6.
